In ChEMBL document CHEMBL1255526, “Fused tricyclic pyrrolizinones that exhibit pseudo-irreversible blockade of the NK1 receptor” (Bioorg Med Chem Lett, 2010):

Tests used:
Substance-P receptor [1] = target: T1, Substance-P receptor (Homo sapiens, UniProt P25103); assay: Displacement of [125I]substance P from human NK1 receptor expressed in CHO cells; assay type: cell-based
Method in brief: (§1)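 Radioligand binding: [125I]substance P displaced from human NK1 receptor expressed in CHO cells; IC50 determined. Also run with 50% serum added (human, dog, rhesus, rat or gerbil) to measure the serum shift.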

Substance-P receptor [2] = target: T1, Substance-P receptor; assay: Displacement of [125I]substance P from human NK1 receptor expressed in CHO cells in presence of 50% human serum; assay type: cell-based; method in brief: as §1
Substance-P receptor [3] = target: T1, Substance-P receptor; assay: Antagonist activity at human recombinant NK1 receptor expressed in CHO cells assessed as remaining substance P level at 100 nM after 30 mins by [H3]-inositol phosphate release assay; assay type: functional, cell-based
Method in brief: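 CHO cells with recombinant human NK1 receptor, 2.5 × 10⁴ per well, plated overnight, then prelabelled overnight at 37 °C with [3H]-myo-inositol (10–25 Ci/mmol) in inositol-free medium with 0.02% BSA. LiCl 10 mM in HEPES-buffered inositol-free DMEM, 15 min. Antagonist at 100 nM or DMSO for 30 min, then substance P for 30 min. Stopped with formic acid. [3H]-inositol phosphate captured on yttrium silicate SPA beads, 2 h. Reported as % substance P response remaining.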

[4] = target: T2, Nuclear receptor subfamily 1 group I member 2 (Homo sapiens, UniProt O75469); assay: Inhibition of human PXR induction
T2 sequence (O75469 whole entry): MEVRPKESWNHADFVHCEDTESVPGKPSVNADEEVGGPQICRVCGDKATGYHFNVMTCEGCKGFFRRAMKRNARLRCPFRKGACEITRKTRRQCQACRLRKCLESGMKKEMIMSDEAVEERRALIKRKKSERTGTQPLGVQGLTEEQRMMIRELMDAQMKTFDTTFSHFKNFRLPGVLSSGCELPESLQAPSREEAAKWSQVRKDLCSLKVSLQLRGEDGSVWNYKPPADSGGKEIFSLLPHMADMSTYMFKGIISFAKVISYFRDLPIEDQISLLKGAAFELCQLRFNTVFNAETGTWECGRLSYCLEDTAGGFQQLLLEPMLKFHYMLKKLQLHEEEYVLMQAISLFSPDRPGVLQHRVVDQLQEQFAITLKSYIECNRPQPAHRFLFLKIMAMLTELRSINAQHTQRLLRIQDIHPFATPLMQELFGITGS

[5] = target: T3, PXR (nuclear receptor subfamily 1 group I member 2) (Homo sapiens, UniProt O75469); assay: Inhibition of human PXR induction at 10 uM
T3 sequence (O75469 whole entry): T2 sequence (O75469 whole entry)
Method in brief: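 Human PXR induction measured at 10 µM compound, expressed as % of maximal induction.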

[6] = Binding affinity to potassium channel IKr
[7] = Binding affinity to calcium channel
Method in brief: (§2)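 Ion channel binding assay; IC50 values calculated for sodium channel and for calcium channel (Dlz site).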

[8] = Binding affinity to sodium channel; method in brief: as §2
Meriones unguiculatus [9] = assay: Inhibition of GR-73632-induced foot tapping in Mongolian gerbil at 3 mg/kg after 24 hrs; assay type: functional
Method in brief: (§3)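 Gerbils given antagonist at the dose and pretreatment time shown (1 mg/kg at 1 h, 3 mg/kg at 24 h); foot tapping then induced with the NK1 agonist GR73632. Read-out is % inhibition of tapping; ED50 or ID50 from dose–response.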

Meriones unguiculatus [10] = species on record: Meriones unguiculatus; assay: Inhibition of GR-73632-induced foot tapping in Mongolian gerbil after 24 hrs; assay type: functional; method in brief: as §3
Substance-P receptor [11] = target: T1, Substance-P receptor; assay: Displacement of [125I]substance P from human NK1 receptor expressed in CHO cells in presence of 50% dog serum; assay type: cell-based; method in brief: as §1
Substance-P receptor [12] = target: T1, Substance-P receptor; assay: Displacement of [125I]substance P from human NK1 receptor expressed in CHO cells in presence of 50% rhesus monkey serum; assay type: cell-based; method in brief: as §1
Substance-P receptor [13] = target: T1, Substance-P receptor; assay: Displacement of [125I]substance P from human NK1 receptor expressed in CHO cells in presence of 50% rat serum; assay type: cell-based; method in brief: as §1
Substance-P receptor [14] = target: T1, Substance-P receptor; assay: Displacement of [125I]substance P from human NK1 receptor expressed in CHO cells in presence of 50% mongolian gerbil serum; assay type: cell-based; method in brief: as §1
Meriones unguiculatus [15] = species on record: Meriones unguiculatus; assay: Inhibition of GR-73632-induced foot tapping in Mongolian gerbil after 1 hr; assay type: functional; settings: read-out: ID50 (the source's name); method in brief: as §3
[16] = Metabolic stability in dog microsomes assessed as compound remaining after 60 mins; assay type: ADME, Canis lupus familiaris, Microsome; settings: read-out: Stability
Method in brief: (§4)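 Compound incubated 60 min with liver microsomes from human, dog, rat or rhesus; % parent remaining measured.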

[17] = Metabolic stability in human microsomes assessed as compound remaining after 60 mins; assay type: ADME, Microsome; settings: read-out: Stability; method in brief: as §4
[18] = Metabolic stability in rat microsomes assessed as compound remaining after 60 mins; assay type: ADME, Microsome; settings: read-out: Stability; method in brief: as §4
[19] = Metabolic stability in rhesus monkey microsomes assessed as compound remaining after 60 mins; assay type: ADME, Macaca mulatta, Microsome; settings: read-out: Stability; method in brief: as §4
[20] = Plasma clearance in rat; assay type: ADME, organism-based
[21] = Mean residence time in rat; assay type: ADME, organism-based; settings: in vivo
[22] = Volume of distribution in rat; assay type: ADME, organism-based; settings: in vivo
[23] = Oral bioavailability in rat; assay type: ADME, organism-based; settings: in vivo
[24] = Plasma clearance in dog; assay type: ADME, organism-based, Canis lupus familiaris
Cytochrome P450 3A4 = Cytochrome P450 3A4 (Homo sapiens, UniProt P08684); assay: Inhibition of CYP3A4; assay type: ADME
Sequence of Cytochrome P450 3A4 (P08684 whole entry): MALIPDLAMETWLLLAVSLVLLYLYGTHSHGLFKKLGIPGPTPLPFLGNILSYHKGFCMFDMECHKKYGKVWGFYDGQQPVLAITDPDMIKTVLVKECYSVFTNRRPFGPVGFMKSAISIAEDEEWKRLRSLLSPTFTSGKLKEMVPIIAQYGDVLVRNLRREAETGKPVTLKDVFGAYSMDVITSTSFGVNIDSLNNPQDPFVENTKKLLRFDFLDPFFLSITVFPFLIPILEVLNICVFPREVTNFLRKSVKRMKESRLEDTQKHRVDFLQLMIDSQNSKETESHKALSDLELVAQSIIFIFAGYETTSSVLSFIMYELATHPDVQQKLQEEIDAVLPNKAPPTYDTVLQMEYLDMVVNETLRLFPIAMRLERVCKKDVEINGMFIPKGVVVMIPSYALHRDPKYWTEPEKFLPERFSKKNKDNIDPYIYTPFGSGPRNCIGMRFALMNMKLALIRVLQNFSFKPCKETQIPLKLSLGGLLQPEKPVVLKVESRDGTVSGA

Cytochrome P450 2D6 = Cytochrome P450 2D6 (Homo sapiens, UniProt P10635); assay: Inhibition of CYP2D6; assay type: ADME
Sequence of Cytochrome P450 2D6 (P10635 whole entry): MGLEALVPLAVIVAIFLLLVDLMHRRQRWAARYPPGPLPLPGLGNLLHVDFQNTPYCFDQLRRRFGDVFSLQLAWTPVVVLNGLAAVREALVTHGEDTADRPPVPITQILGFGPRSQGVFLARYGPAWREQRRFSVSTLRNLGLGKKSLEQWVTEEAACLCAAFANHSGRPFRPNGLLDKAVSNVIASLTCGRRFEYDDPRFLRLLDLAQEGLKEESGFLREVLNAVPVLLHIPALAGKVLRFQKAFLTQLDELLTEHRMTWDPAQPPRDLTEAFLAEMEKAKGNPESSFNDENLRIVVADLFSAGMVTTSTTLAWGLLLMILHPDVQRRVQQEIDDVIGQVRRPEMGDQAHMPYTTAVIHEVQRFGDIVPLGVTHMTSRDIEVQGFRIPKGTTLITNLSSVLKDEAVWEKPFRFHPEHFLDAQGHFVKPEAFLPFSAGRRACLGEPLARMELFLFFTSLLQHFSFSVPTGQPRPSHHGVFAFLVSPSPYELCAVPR

[25] = Half life in rat; assay type: ADME, organism-based; settings: in vivo
[26] = Half life in dog; assay type: ADME, organism-based, Canis lupus familiaris; settings: in vivo
Cytochrome P450 2C9 = Cytochrome P450 2C9 (Homo sapiens, UniProt P11712); assay: Inhibition of CYP2C9; assay type: ADME
Sequence of Cytochrome P450 2C9 (P11712 whole entry): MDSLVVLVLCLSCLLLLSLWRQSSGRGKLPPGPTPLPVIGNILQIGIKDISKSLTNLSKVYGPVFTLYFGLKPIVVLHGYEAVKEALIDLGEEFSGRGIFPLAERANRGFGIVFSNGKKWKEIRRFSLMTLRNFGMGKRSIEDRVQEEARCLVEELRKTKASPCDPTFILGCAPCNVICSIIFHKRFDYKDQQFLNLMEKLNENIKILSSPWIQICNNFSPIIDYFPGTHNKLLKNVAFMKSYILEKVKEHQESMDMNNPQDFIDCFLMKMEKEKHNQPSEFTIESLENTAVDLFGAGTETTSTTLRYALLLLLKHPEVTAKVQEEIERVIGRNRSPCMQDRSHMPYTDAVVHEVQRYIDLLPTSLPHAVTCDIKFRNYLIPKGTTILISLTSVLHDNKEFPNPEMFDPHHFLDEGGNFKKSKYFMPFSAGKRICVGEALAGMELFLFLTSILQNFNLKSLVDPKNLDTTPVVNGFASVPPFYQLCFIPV

[27] = Ratio of drug level in brain to plasma in Mongolian gerbil; assay type: ADME, Meriones unguiculatus; settings: read-out: BPR

T1 sequence (P25103 whole entry): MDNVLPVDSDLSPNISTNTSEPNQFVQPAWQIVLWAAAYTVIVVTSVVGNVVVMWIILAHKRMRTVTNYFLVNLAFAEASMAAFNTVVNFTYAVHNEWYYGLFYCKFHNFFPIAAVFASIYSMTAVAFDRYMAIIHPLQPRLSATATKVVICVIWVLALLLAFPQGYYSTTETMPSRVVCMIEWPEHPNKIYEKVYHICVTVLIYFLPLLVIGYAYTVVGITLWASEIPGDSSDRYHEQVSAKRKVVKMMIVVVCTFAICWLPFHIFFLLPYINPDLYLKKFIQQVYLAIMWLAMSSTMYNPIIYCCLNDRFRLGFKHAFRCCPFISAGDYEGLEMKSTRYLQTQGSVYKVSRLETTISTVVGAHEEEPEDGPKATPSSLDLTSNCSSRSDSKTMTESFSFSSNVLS

IC50 (Substance-P receptor [1]): 0.061 nM
IC50 (Substance-P receptor [2]): 0.7 nM
Activity (Substance-P receptor [3]): 3%
IC50 [4]: 8400 nM
Emax at 10 µM [5]: 37%
IC50 [7]: > 10000 nM
IC50 [8]: > 10000 nM
IC50 (Substance-P receptor [11]): 1.5 nM
IC50 (Substance-P receptor [12]): 0.4 nM
IC50 (Substance-P receptor [13]): 0.4 nM
IC50 (Substance-P receptor [14]): 1.9 nM
remaining at 1 h [16]: 90%
remaining at 1 h [17]: 96%
remaining at 1 h [18]: 96%
remaining at 1 h [19]: 99%
clearance [20]: 3.24 mL/min/kg
MRT [21]: 4.67 h
Vd [22]: 4.03 L/kg
bioavailability [23]: 88.8%
clearance [24]: 0.5 mL/min/kg
IC50 (Cytochrome P450 3A4): 22700 nM
IC50 (Cytochrome P450 2D6): 17400 nM
half-life [25]: 14.6 h
half-life [26]: 58 h
IC50 (Cytochrome P450 2C9): 43100 nM
Kp [27]: 0.5
Compound: C[C@@H](O[C@H]1CN2C(=O)[C@H]3C[C@@](C)(O)C[C@H]3[C@H]2[C@@H]1c1ccc(F)cc1)c1cc(C(F)(F)F)cc(C(F)(F)F)c1
IC50 [6]: 2470 nM
inhibition in vivo at 3 mg/kg (Meriones unguiculatus [9]): 100%
ED50 (Meriones unguiculatus [10]; read-out: ED50): 0.02 mg/kg
ED50 (Meriones unguiculatus [10]; read-out: ID50 (the source's name)): 0.02 mg/kg
ED50 (Meriones unguiculatus [15]): 0.02 mg/kg
